# According to ChEMBL document CHEMBL1137378, “Antibacterial agent discovery using thymidylate synthase biolibrary screening” (J Med Chem, 2006):
# How the values were obtained:
# [1] = species on record: Homo sapiens; experiment: Selectivity Index, Ki for human dihydrofolate reductase/Ki for human thymidylate synthase
# [2] = target: T1, Thymidylate synthase (Lactobacillus casei, UniProt P00469); experiment: Inhibition of Lactobacillus casei thymidylate synthase; parameters: species or system Lacticaseibacillus casei
# T1 sequence (P00469 whole entry): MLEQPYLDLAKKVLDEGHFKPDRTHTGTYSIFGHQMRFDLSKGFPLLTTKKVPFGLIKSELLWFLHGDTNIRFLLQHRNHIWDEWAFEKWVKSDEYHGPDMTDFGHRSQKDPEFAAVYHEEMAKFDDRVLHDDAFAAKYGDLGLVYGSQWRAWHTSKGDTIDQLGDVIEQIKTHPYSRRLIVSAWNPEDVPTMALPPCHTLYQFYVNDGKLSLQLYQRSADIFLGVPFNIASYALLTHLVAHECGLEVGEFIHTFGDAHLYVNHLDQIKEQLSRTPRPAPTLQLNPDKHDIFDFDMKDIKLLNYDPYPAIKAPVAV
# [3] = target: Thymidylate synthase (Escherichia coli, UniProt C3SWJ7); experiment: Inhibition of Escherichia coli thymidylate synthase
# [4] = target: T2, Thymidylate synthase (Cryptococcus neoformans var. neoformans B-3501A, UniProt P0CS13); experiment: Inhibition of Cryptococcus neoformans thymidylate synthase
# T2 sequence (P0CS13 whole entry): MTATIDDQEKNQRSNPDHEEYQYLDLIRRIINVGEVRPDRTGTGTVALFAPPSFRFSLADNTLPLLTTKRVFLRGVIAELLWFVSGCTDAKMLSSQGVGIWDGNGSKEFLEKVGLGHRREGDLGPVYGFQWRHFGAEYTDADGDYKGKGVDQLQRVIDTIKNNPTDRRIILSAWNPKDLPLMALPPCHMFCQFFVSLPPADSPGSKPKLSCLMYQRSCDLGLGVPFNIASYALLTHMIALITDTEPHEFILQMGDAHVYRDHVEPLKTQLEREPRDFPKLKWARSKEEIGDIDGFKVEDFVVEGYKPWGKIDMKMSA
# [5] = target: Thymidylate synthase (Homo sapiens, UniProt P04818); experiment: Inhibition of human thymidylate synthase
# [6] = target: T3, Dihydrofolate reductase (Homo sapiens, UniProt P00374); experiment: Inhibition of human dihydrofolate reductase
# T3 sequence (P00374 whole entry): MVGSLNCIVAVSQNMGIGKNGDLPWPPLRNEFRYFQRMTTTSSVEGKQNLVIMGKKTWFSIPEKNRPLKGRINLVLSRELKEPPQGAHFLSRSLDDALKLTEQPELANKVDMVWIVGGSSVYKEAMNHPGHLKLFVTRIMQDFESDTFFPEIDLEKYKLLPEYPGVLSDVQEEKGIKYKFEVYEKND
# In short: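 Purified human DHFR assayed spectrophotometrically at 25 °C by the fall in A340 on DHF reduction. Ki from steady-state kinetics.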
# [7] = Specificity Index, Ki for human thymidylate synthase/Ki for Lactobacillus casei thymidylate synthase
# [8] = Specificity Index, Ki for human thymidylate synthase/Ki for Escherichia coli thymidylate synthase
# [9] = Specificity Index, Ki for human thymidylate synthase/Ki for Cryptococcus neoformans thymidylate synthase
# In short: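 Specificity index is Ki of hTS divided by Ki of the pathogen TS (LcTS, EcTS or CnTS). Each enzyme was purified to >95% and assayed spectrophotometrically at 340 nm, 20 °C. Buffer was TES 50 mM pH 7.4 with MgCl2, formaldehyde, EDTA and 2-mercaptoethanol, plus dUMP 100 µM, mTHF 140 µM and enzyme 0.07 µM.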
# [10] = test system: Enterococcus faecalis; experiment: Antibacterial activity against Enterococcus faecalis ATCCC29212; type: functional
# In short: (§1)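 Wild-type strain panel (18 Gram-positive and Gram-negative strains). Bacteria grown in Mueller-Hinton broth at 37 °C for 24 h. Exponentially growing cultures diluted in sterile liquid medium to a final inoculum of about 1 × 10⁴ CFU/mL, then exposed to increasing compound concentrations. MIC taken as the lowest concentration with no evident bacterial growth.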
# [11] = test system: Escherichia coli; experiment: Antibacterial activity against Escherichia coli 256; type: functional; in short: as §1
# [12] = test system: Escherichia coli; experiment: Antibacterial activity against Escherichia coli 292; type: functional; in short: as §1
# [13] = test system: Listeria monocytogenes; experiment: Antibacterial activity against Listeria monocytogenes 3; type: functional; in short: as §1
# [14] = test system: Listeria monocytogenes; experiment: Antibacterial activity against Listeria monocytogenes 4; type: functional; in short: as §1
# [15] = test system: Listeria monocytogenes; experiment: Antibacterial activity against Listeria monocytogenes 5; type: functional; in short: as §1
# [16] = test system: Listeria monocytogenes; experiment: Antibacterial activity against Listeria monocytogenes 6; type: functional; in short: as §1
# [17] = test system: Listeria monocytogenes; experiment: Antibacterial activity against Listeria monocytogenes 7; type: functional; in short: as §1
# [18] = test system: Listeria monocytogenes; experiment: Antibacterial activity against Listeria monocytogenes 8; type: functional; in short: as §1
# [19] = test system: Listeria monocytogenes; experiment: Antibacterial activity against Listeria monocytogenes ATCC 4428; type: functional; in short: as §1
# [20] = test system: Staphylococcus aureus; experiment: Antibacterial activity against Staphylococcus aureus 341; type: functional; in short: as §1
# [21] = test system: Staphylococcus aureus; experiment: Antibacterial activity against Staphylococcus aureus 343; type: functional; in short: as §1
# [22] = test system: Staphylococcus aureus; experiment: Antibacterial activity against Staphylococcus aureus K28; type: functional; in short: as §1
# [23] = test system: Staphylococcus aureus; experiment: Antibacterial activity against Staphylococcus aureus ATCC 29213; type: functional; in short: as §1
# [24] = test system: Staphylococcus haemolyticus; experiment: Antibacterial activity against Staphylococcus haemolyticus ATCC 2997; type: functional; in short: as §1
# [25] = test system: Staphylococcus saprophyticus; experiment: Antibacterial activity against Staphylococcus saprophyticus ATCC 15305; type: functional; in short: as §1
# [26] = test system: Citrobacter; experiment: Antibacterial activity against Citrobacter 224; type: functional; in short: as §1
# [27] = test system: Streptococcus; experiment: Antibacterial activity against Streptococcus 42; type: functional; in short: as §1
# [28] = test system: Vero; experiment: Cytotoxicity against Vero cells measured as percent of cell growth at 25 mg/L relative to control by MTT assay; type: functional, Chlorocebus sabaeus
# In short: (§2)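 VERO cells grown in MEM with 5% heat-inactivated (56 °C, 30 min) FCS, penicillin, streptomycin and L-glutamine. Cultures were watched for 2 days and live cells counted. Cells were then exposed to increasing compound concentrations; wells with cells only served as control. After 24 h, mitochondrial dehydrogenase activity was read by MTT. Trypan blue exclusion was also run.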
# [29] = test system: Vero; experiment: Cytotoxicity against Vero cells measured as percent of cell growth at 12.05 mg/L relative to control by MTT assay; type: functional, Chlorocebus sabaeus; in short: as §2
# [30] = test system: Vero; experiment: Cytotoxicity against Vero cells measured as percent of cell growth at 6.25 mg/L relative to control by MTT assay; type: functional, Chlorocebus sabaeus; in short: as §2
# [31] = test system: Vero; experiment: Cytotoxicity against Vero cells measured as percent of cell growth at 3.12 mg/L relative to control by MTT assay; type: functional, Chlorocebus sabaeus; in short: as §2
# [32] = test system: Vero; experiment: Cytotoxicity against Vero cells measured as percent of cell growth at 50 mg/L relative to control by MTT assay; type: functional, Chlorocebus sabaeus; in short: as §2
# [33] = test system: Vero; experiment: Cytotoxicity against Vero cells measured as percent of cell growth at 1.56 mg/L relative to control by MTT assay; type: functional, Chlorocebus sabaeus; in short: as §2
# Chain of Thymidylate synthase (Homo sapiens, UniProt P04818) (P04818 whole entry): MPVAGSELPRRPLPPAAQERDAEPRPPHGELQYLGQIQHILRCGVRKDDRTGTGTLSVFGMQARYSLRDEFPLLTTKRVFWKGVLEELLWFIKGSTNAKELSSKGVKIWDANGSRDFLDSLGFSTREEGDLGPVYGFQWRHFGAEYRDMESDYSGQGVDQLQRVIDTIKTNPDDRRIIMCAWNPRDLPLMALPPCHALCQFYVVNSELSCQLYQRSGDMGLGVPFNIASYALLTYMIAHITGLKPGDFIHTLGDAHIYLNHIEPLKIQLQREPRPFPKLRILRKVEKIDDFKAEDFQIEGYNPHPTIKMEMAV
# Chain of Thymidylate synthase (Escherichia coli, UniProt C3SWJ7) (C3SWJ7 whole entry): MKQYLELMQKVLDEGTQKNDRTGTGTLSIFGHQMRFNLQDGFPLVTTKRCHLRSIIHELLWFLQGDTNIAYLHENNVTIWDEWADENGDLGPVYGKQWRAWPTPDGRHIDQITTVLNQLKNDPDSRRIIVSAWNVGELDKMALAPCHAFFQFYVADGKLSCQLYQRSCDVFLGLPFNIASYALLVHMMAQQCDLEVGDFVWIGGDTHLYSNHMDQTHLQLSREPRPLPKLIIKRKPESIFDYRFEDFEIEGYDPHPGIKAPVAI
Selectivity index [1],Ki [2],Ki [3],Ki [4],Ki [5],Ki [6],Ratio Ki [7],Ratio Ki [8],Ratio Ki [9],MIC [10],MIC [11],MIC [12],MIC [13],MIC [14],MIC [15],MIC [16],MIC [17],MIC [18],MIC [19],MIC [20],SMILES,further results
5,2 µM,5.3 µM,3.3 µM,5.7 µM,28 µM,3,1,2,,,,,,,,,,,,O=C1OC(c2cc(Cl)c(O)c(Cl)c2)(c2cc(Cl)c(O)c(Cl)c2)c2cccc3cccc1c23,
< 0.01,2 µM,1.5 µM,4.5 µM,> 245 µM,3.9 µM,> 123,> 163,> 54,,,,,,,,,,,,O=C1OC(c2ccc(O)c(I)c2)(c2ccc(O)c(I)c2)c2c1ccc1ccccc21,
< 1,31 µM,,16 µM,> 132 µM,94 µM,> 4,,> 8,,,,,,,,,,,,O=C1OC(c2ccc(O)c(I)c2)(c2ccc(O)c(I)c2)c2cccc3cccc1c23,
,,,3.5 µM,,109 µM,,,,25 µg/mL,> 50 µg/mL,> 50 µg/mL,25 µg/mL,25 µg/mL,25 µg/mL,25 µg/mL,25 µg/mL,25 µg/mL,25 µg/mL,25 µg/mL,O=C1OC(c2ccc(O)c(F)c2)(c2ccc(O)c(F)c2)c2ccc3ccccc3c21,MIC [21]: 25 µg/mL; MIC [22]: 25 µg/mL; MIC [23]: 25 µg/mL; MIC [24]: 25 µg/mL; MIC [25]: 25 µg/mL; MIC [26]: > 50 µg/mL; MIC [27]: 25 µg/mL
,,,,,42 µM,,,,,,,,,,,,,,,O=C1OC(c2ccc(O)c(F)c2)(c2ccc(O)c(F)c2)c2cccc3cccc1c23,
3,6.8 µM,0.9 µM,13 µM,4.7 µM,15 µM,1,5,0.4,10 µg/mL,> 50 µg/mL,> 50 µg/mL,2.5 µg/mL,5 µg/mL,5 µg/mL,5 µg/mL,1 µg/mL,5 µg/mL,5 µg/mL,5 µg/mL,O=C1OC(c2ccc(O)c(Br)c2)(c2ccc(O)c(Br)c2)c2cccc3cccc1c23,Activity [28]: 84%; Activity [29]: 100%; Activity [30]: 100%; Activity [31]: 100%; MIC [21]: 5 µg/mL; MIC [22]: 5 µg/mL; MIC [23]: 5 µg/mL; MIC [24]: 5 µg/mL; MIC [25]: 5 µg/mL; MIC [26]: > 50 µg/mL; MIC [27]: 5 µg/mL; Activity [32]: 41%; Activity [33]: 100%

SMILES,Selectivity index [1],Ki [2],Ki [3],Ki [4],Ki [5],Ki [6],Ratio Ki [7],Ratio Ki [8],Ratio Ki [9],MIC [10],MIC [11],MIC [12],MIC [13],MIC [14],MIC [15],MIC [16],MIC [17],MIC [18],MIC [19],MIC [20],further results
O=C(O)c1cn(C2CC2)c2cc(N3CCNCC3)c(F)cc2c1=O [CIPROFLOXACIN],,,,,,,,,,12.5 µg/mL,> 25 µg/mL,> 25 µg/mL,2.5 µg/mL,1 µg/mL,2.5 µg/mL,2.5 µg/mL,1 µg/mL,1 µg/mL,2.5 µg/mL,1.2 µg/mL,MIC [21]: 0.5 µg/mL; MIC [22]: 0.5 µg/mL; MIC [23]: 0.5 µg/mL; MIC [24]: 2.5 µg/mL; MIC [25]: 1 µg/mL; MIC [26]: > 25 µg/mL; MIC [27]: > 5 µg/mL
O=C1OC(c2ccc(O)cc2)(c2ccc(O)cc2)c2c1ccc1ccccc21,< 1,,4.4 µM,0.4 µM,> 132 µM,,> 12,> 30,> 330,,,,,,,,,,,,
